Bioassay records as filed in PubChem BioAssay.
D1 mod: allosterically modulates the human D1 dopamine receptor; P21728; HEK293 D1, CRE-luciferase, dopamine EC30 potentiation; actives deviate in either direction; B-score at 10 µM; hit rate 5.9% among 58,000; AID 641;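 active means luminescence count or its row- and column-corrected plate score outside the 99.7% band of the plate's sample wells, on either side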
Target sequence (P21728 whole entry, looked up): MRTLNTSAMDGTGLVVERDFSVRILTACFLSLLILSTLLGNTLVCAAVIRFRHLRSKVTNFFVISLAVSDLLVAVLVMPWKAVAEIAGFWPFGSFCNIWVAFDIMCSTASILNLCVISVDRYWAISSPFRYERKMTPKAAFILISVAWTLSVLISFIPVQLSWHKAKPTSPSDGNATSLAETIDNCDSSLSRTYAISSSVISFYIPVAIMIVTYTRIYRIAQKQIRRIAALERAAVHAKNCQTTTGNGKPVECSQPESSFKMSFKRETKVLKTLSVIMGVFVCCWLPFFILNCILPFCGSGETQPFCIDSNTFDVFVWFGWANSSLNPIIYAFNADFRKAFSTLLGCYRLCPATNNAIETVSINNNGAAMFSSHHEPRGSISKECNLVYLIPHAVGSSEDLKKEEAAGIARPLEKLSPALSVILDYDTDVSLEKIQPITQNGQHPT
mHtt clearance: mutant huntingtin protein clearance; HeLa Exon1htt(103Q)mCFP, aggregate imaging; zero = plate's median compound well; hit rate 0.42% among 47,000; AID 853; inhibition, % at 1.5 µM;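 active means inhibition of aggregate fluorescence above about 70%, also judged a hit by eye on the cell image, limit read from the data, passing the limit was not always enough; inconclusive means no rule stated for this call; inactive means not judged a hit on image review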;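 further: cells exposed to compound for three days before fixation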
M1 ag: agonists of M1 muscarinic receptor; CHO-M1 cells, Fluo-4 calcium fluorescence, agonist mode; stronger effect = higher value; B-score at 10 µM; hit rate 3% among 64,000; AID 626;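 active means fluorescence rise, raw or as B-score row- and column-corrected plate score, outside the 99.7% band of its plate's samples, either direction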
AP ELISA ortho: alternative pathway complement inhibition, orthogonal assay. inhibition, % at 5 µM. Human serum alternative complement pathway, LPS-coated ELISA, C3 deposition; tested in compound mixtures. hit rate 0.08% among 62,000;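 active means inhibition above 30% in each of the two pooled mixtures holding the compound, so the lower value exceeds 30%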;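 further: 0% = serum in Mg-EGTA without compound and 100% = EDTA serum blank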
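Assay system: Human serum alternative complement pathway, C3 deposition on LPS-coated wells | Incubation: 1 h serum-compound exposure at 37 °C | Doses: 5 µM per compound in ten-compound mixtures | Read-out: Percent inhibition | Technique: ELISA with HRP anti-human C3 antibody, TMB substrate, absorbance 450 nm | Replication: Two pool placements per compound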
M1 antagonist: blocks the rat M1 muscarinic receptor response to acetylcholine; P08482; CHO-M1 cells, Fluo-4 calcium, ACh EC80 antagonist mode; stronger effect = lower value; B-score at 10 µM; hit rate 3.4% among 64,000;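 active means calcium fluorescence response, raw or row-and-column corrected B-score, differing from the plate sample mean either way at a set confidence level, mostly lower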
M1 ag confirm: confirmation of rat M1 muscarinic receptor agonists; shares compounds with M1 ag; CHO-M1 cells, Fluo-4 calcium fluorescence, agonist mode; actives lie on both sides; fluorescence change (max-min) at 10 µM; hit rate 19% among 1,700; AID 1488;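 active means fluorescence change differs from the solvent-only DMSO control mean at a set confidence level in both duplicate runs; inconclusive means differs from solvent-only control mean in just one of two runs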;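 further: an EC20 dose of acetylcholine follows compound addition during the same imaging run; raw fluorescence intensity difference in instrument units with no normalization to controls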
M4 ag counter: counter-screen for M1 agonists: activity at rat M4 receptor; shares compounds with M1 ag; CHO M4/Gqi5 cells, Fluo-4 calcium fluorescence, agonist mode; actives lie on both sides; fluorescence change (max-min) at 10 µM; hit rate 9% among 1,700;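 active means fluorescence change differing from the plate's solvent-only control wells at 99.7% confidence in both duplicates, whether higher or lower; inconclusive means differs from solvent controls in only one of two duplicates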
Starred values were filed as active, the others as inactive; ? = inconclusive; . = not tested or not shown. Compounds with a hit are over-represented: about 9% of the library has one in this group of screens.

SMILES | D1 mod | mHtt clearance | M1 ag | AP ELISA ortho | M1 antagonist | M1 ag confirm | M4 ag counter
COc1ccc2c(c1)CCc1c(C(=O)N3CCOCC3)noc1-2 | -0.29 | 13.0 | -0.546 | 19.0 | 0.851 | . | .
CCOCCCNC(=O)c1ccc2c(c1)OCO2 | -0.514 | -7.3 | 0.115 | -13.5 | 0.0215 | . | .
COCCCNC(=O)c1cc2c(=O)n3cccc(C)c3nc2n(C(C)C)c1=N | 0.00241 | -13.6 | 0.53 | -16.4 | -0.499 | . | .
CCCc1nc(SCC(=O)N2CCN(c3ccccc3)CC2)c2c(=O)n(C)c(=O)n(C)c2n1 | -1.62 | . | 7.23* | 18.8 | -8.08* | -10 | -59.3
O=C(c1ccco1)N1CCN(c2ncnc3c2oc2ccccc23)CC1 | . | . | 14.1* | 10.2 | -1.34 | -13.3 | -25.6
COc1ccc2c(c1)CCc1c(C(=O)N3CC4(C)CC3CC(C)(C)C4)noc1-2 (centres undefined) | 0.00692 | -67.6 | 26.7* | 10.3 | 0.037 | . | .
Nc1nc(-c2ccc(Br)s2)c(Br)s1 | 1.9 | . | 1.21 | 10.1 | 0.024 | . | .
O=C(Nc1cccc(F)c1)C1CCN(C(=O)c2ccccc2Cl)CC1 | . | 4.0 | . | . | . | . | .
Clc1ccc(-c2nnc3sc(-c4ccc(Br)o4)nn23)c(Cl)c1 | -0.42 | . | -0.378 | 4.9 | -0.498 | . | .
CCc1nc(SCC(=O)N2CCC(C)CC2)c2c(=O)n(C)c(=O)n(C)c2n1 | 0.0315 | . | 3.41* | 12.5 | -3.47* | ? | -24.3
CCOC(=O)N1CCC(N2Cc3cccc(C(=O)Nc4ccc(OC)c(OC)c4)c3C2=O)CC1 | -2.16* | 2.9 | 9.02* | 6.4 | -3.96* | -28.8 | -36.5
CCCNc1nc(C)c(C(C)=O)cc1C#N | . | 17.9 | . | . | . | . | .
O=C(CCn1c(=O)oc2ccccc21)NCCN1CCc2ccccc2C1 | -0.124 | -34.7 | 3.32* | 14.8 | 0.406 | -7.47 | -30.2
CS(=O)(=O)N1CCC(C(=O)Nc2ccc(Oc3ccccc3)cc2)CC1 | 0.0211 | 17.8 | 3.2* | -2.5 | -0.531 | ? | -70.3
CCOC(=O)C1CCN(c2nc3cc(OC)ccc3cc2C#N)CC1 | -0.0348 | -9.2 | 0.611 | 14.1 | -0.465 | . | .
Cc1nc2ccc(NC(=O)c3c(-c4ccccc4)noc3C)cc2s1 | -0.336 | . | 4.15* | -4.7 | 0.889 | -27.9 | -30.7
N#Cc1cnc2sc3ccccc3n2c1=N | 1.16 | . | -2.44* | 10.6 | -0.104 | 36.1 | -10.3
CCCNC(=O)c1c(N)n(-c2ccc3c(c2)OCO3)c2nc3ccccc3nc12 | 0.395 | -23.9 | 0.362 | -8.0 | 0.134 | . | .
Cn1c(SCc2nc(-c3ccc(Cl)cc3)no2)nnc1-c1ccco1 | -0.0947 | . | -1.18 | 21.1 | 0.313 | . | .
c1ccc(-c2cc(-c3nc(-c4ccccn4)no3)c3ccccc3n2)cc1 | 1.14 | 23.2 | -0.693 | 10.0 | 0.505 | . | .
C=CCn1c(CCC(=O)O)ccc1-c1ccccc1 | 0.0198 | 6.4 | -0.411 | 16.6 | -0.00974 | . | .
CCCCc1nc(N2CCOCC2)c(C#N)c2c1COC(C)(C)C2 | . | 0.2 | 4.49* | . | 0.0662 | ? | -28.5
COc1cccc(-c2cc(C(F)(F)F)n3ncc(C(=O)NCC4CCCO4)c3n2)c1 (centres undefined) | -0.102 | . | 6.59* | 12.1 | -1.86 | ? | -53.8
CCOc1ccc2nc(N3CCCCCC3)sc2c1 | -0.787 | . | 0.138 | -0.3 | 0.769 | . | .
O=C(Nc1ccc2c(c1)OCCO2)NC1CCCCC1 | -3.13* | -16.0 | 1.01 | 6.5 | 0.438 | . | .
SMILES | D1 mod | mHtt clearance | M1 ag | AP ELISA ortho | M1 antagonist | M1 ag confirm | M4 ag counter
CN(CC1CCCO1)S(=O)(=O)c1ccc(C(=O)Nc2nc(-c3ccccn3)cs2)cc1 (centres undefined) | -2.04 | . | 9.57* | -1.5 | 0.014 | -11.6 | -32.4
CN1C(=O)C(O)(CC(=O)c2ccccn2)c2cc(Br)ccc21 (centres undefined) | . | . | -2.66* | 6.3 | 0.442 | ? | -54.1
c1coc(CN(Cc2ccco2)c2ncnc3c2oc2ccccc23)c1 | . | -44.3 | . | . | . | . | .
Clc1cccc(Cl)c1-c1nnc2cccc(Cl)n12 | . | -76.5 | . | . | . | . | .
CC(C)c1nnc(NC(=O)Cn2nc(-c3ccc4c(c3)OCCO4)ccc2=O)s1 | 0.788 | 41.3 | 0.0187 | 21.3 | -0.217 | . | .
O=C(NC(NC(=S)Nc1cccc(Cl)c1)C(Cl)(Cl)Cl)OCc1ccccc1 (centres undefined) | . | -25.6 | . | . | . | . | .
CCCNC(=O)NC(C(=O)OC)C12CC3CC(CC(C3)C1)C2 (centres undefined) | 0.599 | 10.9 | 0.645 | 6.1 | -0.175 | . | .
NS(=O)(=O)c1ccc(CCNc2ncnc3sccc23)cc1 | -1.88 | 39.4 | 3.07* | 3.2 | 0.468 | 0.133 | -15.3
CC(C)c1nc(SCC(=O)N2CCN(c3ccccc3)CC2)c2c(=O)n(C)c(=O)n(C)c2n1 | -3.86* | . | 5.66* | 18.9 | -3.64* | ? | -49.2
COc1ccc2c(c1OC)C(=O)N1c3ccccc3C(=O)N(c3ccc(F)cc3)C21 (centres undefined) | . | -2.1 | 13* | 15.3 | -1.7 | -13 | -26.9
COc1ccc2oc(-c3ccccc3)c(C(=O)N3CCOCC3)c2c1 | 1.82 | 32.2 | 3.99* | 7.2 | -0.000463 | -23.9 | -31.8
O=c1c2c3c(sc2nc2sc(CN4CCOCC4)cn12)CCCC3 | 0.204 | -21.5 | -3.31* | 7.9 | -0.288 | -17.7 | ?
CCOc1ccccc1N1CCN(c2nc3ccccc3nc2C(C#N)C(=O)OC)CC1 (centres undefined) | -4.32* | . | 7.69* | -2.8 | -1.13 | ? | -27.7
Cc1ccnc(SCC(=O)Nc2sc3c(c2C#N)CCCC3)n1 | 0.00597 | . | 3.38* | -6.5 | -2.12 | -18.2 | ?
O=S1(=O)CC(O)C(N2CCC(c3ccccc3)CC2)C1 (centres undefined) | -0.501 | . | 0.753 | 14.2 | -0.872 | . | .
COc1cc(C(C)=O)ccc1OCC(=O)c1cc(C)n(C2CC2)c1C | -1.21 | 18.2 | -0.557 | -7.0 | 0.684 | . | .
Cn1c(=O)c2c3c(sc2n2c(SCC(=O)c4ccc(Cl)cc4)nnc12)COC(C)(C)C3 | 0.00378 | . | 0.0282 | 4.4 | -0.237 | . | .
COc1ccc2nc3c(cc2c1)c(NC(=O)C1CCCO1)nn3CC(C)C (centres undefined) | -0.00252 | . | 4.27* | 14.7 | -0.82 | 3.29 | -23.5
Cc1ccc(OCCNS(=O)(=O)c2cccs2)cc1 | -0.0101 | . | -0.464 | -6.9 | -0.212 | . | .
CCN1C(=O)c2cccc3c(NC(=O)c4ccc(S(=O)(=O)N5CCOCC5)cc4)ccc1c23 | -0.844 | 71.7* | -0.66 | 3.5 | -0.745 | . | .
O=C(COc1ccccc1)Nc1ccccc1C(=O)NCc1ccco1 | 0.595 | . | 6.67* | 5.8 | -0.428 | ? | -42.1
CCOC(=O)c1c(C)[nH]c(C(=O)C(C)OC(=O)c2cccc(OCc3c(C)noc3C)c2)c1C (centres undefined) | 2.05 | . | 2.05 | 10.3 | -0.0369 | . | .
CC12CC(NC(=O)N1c1cccc(C(=O)NCc3ccc4c(c3)OCO4)c1)c1cc(Cl)ccc1O2 (centres undefined) | -0.0412 | . | 2.23* | 10.3 | -0.724 | ? | -50
COc1ccccc1-c1c(C)nn2c(N3CCN(c4ccccc4OC)CC3)cc(C)nc12 | -0.0676 | . | -0.0621 | 4.6 | -0.223 | . | .
Cc1onc(-c2ccccc2Cl)c1C(=O)N1CCN(c2ccccc2)CC1 | -2.4* | . | -0.25 | 15.0 | -0.000196 | . | .
Nc1c(N2CCCC2)cc(Cl)c2nonc12 | 0.0259 | -20.5 | 4.15* | -8.4 | -0.509 | 8.62 | -43
